From PubChem
EBI2 antag – antagonists of human EBI2 receptor; P32249; EBI2 beta-arrestin recruitment, luminescence, 7a,25-OHC stimulated; inhibition, % at 5 µM; actives 0.81% (n = 360,000); in the data active means inhibition above about 38%;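 further: enzyme fragment complementation signal reports receptor beta-arrestin coupling in cells; 0% = agonist plus DMSO wells and 100% = wells without agonist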
Target sequence (P32249 whole entry, looked up, the tested form may be a part): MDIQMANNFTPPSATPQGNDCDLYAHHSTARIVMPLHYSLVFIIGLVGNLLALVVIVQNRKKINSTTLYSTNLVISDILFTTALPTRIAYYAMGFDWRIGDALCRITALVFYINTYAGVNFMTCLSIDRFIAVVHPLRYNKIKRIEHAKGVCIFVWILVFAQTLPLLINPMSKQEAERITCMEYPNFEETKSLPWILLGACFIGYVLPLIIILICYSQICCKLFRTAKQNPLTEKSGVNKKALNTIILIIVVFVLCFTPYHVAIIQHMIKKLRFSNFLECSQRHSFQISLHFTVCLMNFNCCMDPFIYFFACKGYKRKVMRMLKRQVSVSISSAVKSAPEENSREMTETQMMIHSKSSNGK
CCR6 antag – CCR6 (human) receptor antagonism. CHO-K1 CCR6 PathHunter beta-arrestin, luminescence, CCL20-stimulated. P51684. actives 0.49% (n = 340,000). inhibition, % at 20 µM;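 active means compounds whose inhibition of the agonist-driven luminescence signal at 20 µM reaches about 50%, limit read from the data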;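 further: cells stimulated with CCL20 at 14 nM final; plate controls were DMSO with CCL20 for no effect and DMSO without agonist for full effect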
CXCR6 inh – inhibitors of human CXCR6 receptor; AID 602244; O00574; inhibition, % at 20 µM; CHO-K1 PathHunter CXCR6 beta-arrestin, luminescence; actives 0.36% (n = 360,000); in the data active means inhibition above about 34%, passing the limit was not always enough;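 further: antagonist mode with CXCL16 agonist at 10 nM final; 0% = 10 nM CXCL16 with DMSO and 100% = unstimulated wells without agonist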
APJ ag – agonists of human APJ apelin receptor | P35414 | CHO-K1 APJ PathHunter beta-arrestin, luminescence; 0% DMSO wells, 100% apelin | activation, % at 20 µM | actives 0.11% (n = 330,000) | AID 2520;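 active means activation more than six SD over the plate average, tested at 20 µM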;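 further: 0% = DMSO alone and 100% = apelin-13 at 10 nM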
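Incubation: overnight seeding, 90 min compound at 25 °C, 1 h detection; test system: PathHunter CHO-K1 APJ (AGTRL-1) beta-arrestin reporter cells; amount: 1000 cells/well; doses: one dose, 20 µM compound, 1% DMSO; measured by: beta-gal luminescence; measure: agonist-driven arrestin binding to APJ; benchmarks: negative DMSO alone, positive Apelin-13 at 10 nM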
APJ antag – antagonists of human APJ apelin receptor; CHO-K1 APJ beta-arrestin complementation, luminescence; inhibition, % at 20 µM; actives 0.32% (n = 330,000); AID 2521;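 active means inhibition above about 40% at 20 µM, limit read from the data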;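 further: cells challenged with 10 nM apelin-13 agonist together with compound; plate controls were apelin-13 plus DMSO wells for no effect and DMSO wells lacking apelin-13 for full effect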
EBI2 conf – EBI2 (human) antagonism, single concentration confirmation; shares compounds with EBI2 antag; EBI2 beta-arrestin luminescence, 7a,25-OHC antagonism; inhibition, % at 5 µM; actives 29% (n = 2,400);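 active means inhibition of at least 50%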
EBI2 ag – counter-screen for EBI2 antagonists: EBI2 agonist activity; activation, % at 5 µM; shares compounds with EBI2 antag; 2,400 tested, under 10 active; EBI2-expressing cells, agonist mode, luminescence, 60 min; 0% vehicle, 100% 7α,25-dihydroxycholesterol control; AID 652000;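 active means activation of at least 50%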
bGal counter – inhibits E. coli beta-galactosidase, counter-screen for EBI2 antagonists; shares compounds with EBI2 antag; purified beta-galactosidase, luminescent Galacton Star, 15 min; inhibition, % at 5 µM; actives 1% (n = 2,400);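 active means replicate-average signal at least 3 plate SD below neutral wells, shown as high inhibition, flagging enzyme-inhibiting false positives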;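 further: 0% = DMSO wells with enzyme and 100% = wells lacking enzyme; higher means stronger loss of beta-gal luminescence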
* hit, by the source's call; . = no result given. An excerpt weighted towards active compounds, which were near 1.5% of everything screened.

SMILES	EBI2 antag	CCR6 antag	CXCR6 inh	APJ ag	APJ antag	EBI2 conf	EBI2 ag	bGal counter
Cc1cn([C@H]2C[C@H](O)[C@@H](CNC(=O)[C@H](N)Cc3cn(COCc4ccccc4)cn3)O2)c(=O)[nH]c1=O	-1	.	10	.	.	.	.	.
Cc1ccccc1CNC(=O)c1ccc(CSCc2ccccc2)cc1	21	4	17	-5	5	.	.	.
CCc1nc2ccc(C(=O)NCCOc3ccc(OC)cc3)cn2c1N(CC)CCOC	45*	.	-3	.	.	37	2	0
CN1CCN(c2ccc3sc(-n4ccc5ccccc54)nc3c2)CC1	13	.	0	.	.	.	.	.
CC(C)(C)c1cccc(Cn2nnc3ccccc32)c1O	-20	13	-3	14	10	.	.	.
COc1cc(C(=O)N2CCN(C(=O)COc3ccc4ccccc4c3)CC2)cc(OC)c1OC	71*	3	-7	-3	25	50*	0	6
COc1cccc(/C=C/C(=O)N2CCN(S(=O)(=O)c3ccccc3)CC2)c1	90*	.	2	.	.	63*	0	-16
Cc1ccc(SCC(=O)N2CCN(S(=O)(=O)c3cccs3)CC2)cc1	76*	8	-1	-3	5	49	-1	-8
CCCn1nnc(NC(=S)NC(=O)Cc2ccccc2)n1	-2	43	26	-5	25	.	.	.
CC(=O)c1ccc(S(=O)(=O)N2CCN(C(=O)CSc3ccc(C)c(C)c3)CC2)cc1	70*	3	-12	0	-24	31	-1	-10
COc1ccc(-c2nnc(C3CCN(S(=O)(=O)c4ccccc4)CC3)o2)cc1	47*	0	-5	-2	7	20	0	-7
O=C(CSc1nc2ccccc2n1S(=O)(=O)c1ccccc1)N1CCCC1	-9	-2	-2	-2	9	.	.	.
O=C(CCC(=O)OCC(=O)c1ccc([N+](=O)[O-])cc1)Nc1ccccc1Cl	-14	-6	-7	7	-58	.	.	.
COc1cc(OC)cc(-c2c(Sc3ccccc3)c3cc(-c4cnc(OC)nc4)ccc3n2C)c1	65*	.	3	.	.	10	-1	-6
O=C(c1ccccc1)N1CCN(C(=O)c2ccc(OC(F)(F)F)cc2)CC1	53*	0	1	0	1	28	2	11
O=C(CSc1ccc(Cl)cc1)N1CCC(c2nc3ccccc3s2)CC1	82*	5	0	-3	-30	66*	1	-8
CN(Cc1ccccc1)C(=O)COc1ccc2ccccc2c1	90*	0	-3	-3	-9	87*	-1	-14
O=C(NCc1ccccc1)c1ccc(Oc2ccc(C(=O)NCc3ccccc3)cc2)cc1	47*	-7	-2	-3	-7	21	1	8
COC/C=C/C1=CC2=CC(=O)C(C)(OC(=O)c3cnc4ccccc4n3)C(=O)C2=CN1C(CO)CO (stereo unspecified)	-26	-4	-11	8	-17	.	.	.
Cc1ccc(C)c(S(=O)(=O)N2CCN(CC(=O)Nc3ccc4c(c3)OCCO4)CC2)c1	3	15	-6	-1	-7	.	.	.
CCOC(=O)c1c(NC(=O)COC(=O)CCNS(=O)(=O)c2ccccc2)sc(C(=O)NC)c1C	-6	16	-7	.	.	.	.	.
COc1cc(-c2ccc3c(=O)c4ccccc4n(C)c3c2)cc(OC)c1OC	-38	1	1	13	7	.	.	.
CCOC(=O)N1CCN(C(=O)c2ccc3ccccc3c2)CC1	68*	15	-3	0	-2	31	-1	-10
COc1ccc(/C=N/Nc2cc(N3CCCC3)nc(N3CCCC3)n2)cc1	60*	8	2	-4	19	33	3	7
O=C(/C=C/[C@H]1O[C@@H](n2ccc(=O)[nH]c2=O)[C@H](O)[C@@H]1O)NCC1CCCO1 (stereo partly specified)	2	.	1	.	.	.	.	.
SMILES	EBI2 antag	CCR6 antag	CXCR6 inh	APJ ag	APJ antag	EBI2 conf	EBI2 ag	bGal counter
CCOC(=O)C1=CCC2C(=O)N(CC)C(=O)C12 (stereo unspecified)	-11	.	2	.	.	.	.	.
Cc1cc(Cl)ccc1Oc1ncnc2onc(C)c12	-7	-2	-6	-1	-8	.	.	.
CC(C)CNc1ncnc2c1ncn2[C@H]1CN(Cc2ccco2)C[C@@H](CO)O1	-4	.	-2	.	.	.	.	.
COc1ccccc1NC(=O)CCC(=O)OCc1cccc([N+](=O)[O-])c1	-1	3	0	1	13	.	.	.
O=C(OCc1ccccc1)N1CCN(C(c2ccnc3ccccc23)c2nnnn2-c2ccc3c(c2)OCCO3)CC1 (stereo unspecified)	60*	.	18	.	.	27	3	9
OC(COc1ccc2cc(Br)ccc2c1)CN1CCN(c2ccccn2)CC1 (stereo unspecified)	82*	-6	-13	-3	16	49	1	-13
CCc1nc2ccc(C(=O)NCc3ccc4c(c3)OCO4)cn2c1N(C)Cc1cccs1	14	.	10	.	.	.	.	.
O=C(/C=C/c1ccc(F)cc1)N1CCN(Cc2ccccc2)CC1	93*	1	-11	0	-7	80*	2	0
Cc1cccc(OCC(=O)Nc2ccccc2N2CCCCC2)c1C	43*	40	7	-2	-7	11	-1	-8
COc1ccc(NC(=O)/C(C#N)=C/c2c(C)nn(-c3ccc(F)cc3)c2Cl)cc1OC	70*	12	-2	5	0	53*	0	-13
CCCCNc1c(-c2ccc(SC(C)CC)c(OC)c2)nc2ccc(Cl)cn12 (stereo unspecified)	26	6	-1	-1	-7	.	.	.
Cc1ccc(N(CC(=O)N2CCn3c2nc2ccccc23)S(=O)(=O)c2c(C)n[nH]c2C)cc1	3	4	-5	1	-11	.	.	.
Fc1cccc(Cc2c(-c3ccco3)nc3ccc(Br)cn23)c1	14	.	-3	.	.	.	.	.
Nc1nc(Cl)cc(N2CCC(c3cc(-c4ccc(Cl)cc4Cl)n[nH]3)CC2)n1	45*	-8	-7	4	3	14	-1	-15
CCCc1nc2ccc(C(=O)OC)cn2c1Cc1ccc(C)cc1	1	.	5	.	.	.	.	.
N#C/C(=C\c1cn(CCOc2ccccc2)c2ccccc12)C(=O)NCc1ccco1	46*	29	8	-7	9	22	0	8
COc1ccc(NC(=O)CCCC(=O)NCCc2ccc(OC)c(OC)c2)cc1	7	17	2	1	-12	.	.	.
O=C(CSc1nnc(COc2ccc(Cl)cc2)o1)Nc1nccs1	-12	.	-1	.	.	.	.	.
